Reference: ChEMBL document CHEMBL1124174, “Substituted benzamides. 1. Potential nondopaminergic antagonists of chemotherapy-induced nausea and emesis” (J Med Chem, 1988)
Values joined by “and” are separate entries in the source; they are usually repeats but may differ in a detail not shown here. Identical values can stand only once.

Columns and labels:
[1] = molecular target: D(2) dopamine receptor (Rattus norvegicus) (UniProt P61169); assay: In vivo antagonism activity against D2 receptor was measured as stereotypy in rat when administered subcutaneously; type: functional, organism-based
Method in brief: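 Male Long Evans rats (275 g) were dosed sc in dilute aqueous HCl (pH 4.5-5.5) 30 min before apomorphine (1 mg/kg sc).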

Mustela putorius furo [2] = assay: In vivo antagonism of cisplatin-induced emesis in ferret measured as emetic episodes, twice the dose of 3 mg/kg and in 3 ferrets; type: functional
Method in brief: (§1)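 Nonfasted castrated male Fitch ferrets (1–1.5 kg) had jugular catheters implanted ≥48 h earlier under anesthesia. Compounds or saline were given iv twice, 5 min before and 90 min after cisplatin (12 mg/kg iv; 12 mg/mL in warm 0.9% saline). Emesis was observed up to 4 h; events within 1 min counted as one episode. Results were given as mean emetic episodes and % protection versus a pooled historical/concurrent control. t test versus saline.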

Mustela putorius furo [3] = assay: In vivo antagonism of cisplatin-induced emesis in ferret measured as percentage protection for twice the dose of 3 mg/kg and in 3 ferrets; type: functional; method in brief: as §1
D(2) dopamine receptor = D(2) dopamine receptor (Rattus norvegicus, UniProt P61169); assay: In vitro antagonistic activity against Dopamine receptor D2 was evaluated for the inhibition of [3H]spiperone binding
Method in brief: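 Rat striatal membranes were prepared by differential centrifugation in 50 mM Tris pH 7.4 at 4 °C. Membrane protein (10 mg) was incubated 15 min at 37 °C with 0.1 nM [3H]spiperone and varying competitor concentrations. Buffer: 50 mM Tris HCl pH 7.5, 0.1% ascorbic acid, pargyline, 120 mM NaCl, 5 mM KCl, 2 mM CaCl2, 1 mM MgCl2. (+)-Butaclamol defined nonspecific binding. Bound ligand was collected by filtration and scintillation counted. IC50 by log-logit regression.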

[4] = molecular target: D(2) dopamine receptor (Canis lupus familiaris) (UniProt Q9GJU1); assay: In vivo antagonism activity against dopamine D2 receptor was measured as emesis in dog when administered subcutaneously; type: functional, organism-based
[5] = molecular target: D(2) dopamine receptor (Rattus norvegicus) (UniProt P61169); assay: In vivo antagonistic activity against dopamine D2 receptor was measured as catalepsy in rat when administered subcutaneously; type: functional, organism-based
Method in brief: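 Male Long Evans rats (275 g) received graded sc doses in dilute aqueous HCl (pH 4.5-5.5). They were observed 180 min for catalepsy, scored when the animal stayed stationary ≥15 s on a four-cork template.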

Mustela putorius furo [6] = assay: In vivo antagonism of cisplatin-induced emesis in ferret measured as emetic episodes, twice the dose of 1 mg/kg and in 3 ferrets; type: functional; method in brief: as §1
Canis familiaris [7] = assay: In vivo antagonism of cisplatin-induced emesis in dog measured as emetic episodes, twice the dose of 1 mg/kg in 2 dogs; type: functional, Canis lupus familiaris
Method in brief: (§2)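 Nonfasted mature male or female beagles were dosed sc twice, 30 min before and 120 min after cisplatin (3 mg/kg iv; 3 mg/mL in warm 0.9% saline, used immediately). Emesis was observed up to 5 h; events within 2 min counted as one episode. Results were given as mean emetic episodes and % protection versus a dynamic control (historical and concurrent saline means pooled). t test versus saline.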

Canis familiaris [8] = assay: In vivo antagonism of cisplatin-induced emesis in dog measured as percentage protection for twice the dose of 1 mg/kg in 2 dogs; type: functional, Canis lupus familiaris; method in brief: as §2
Mustela putorius furo [9] = assay: In vivo antagonism of cisplatin-induced emesis in ferret measured as percentage protection for twice the dose of 1 mg/kg and in 3 ferrets; type: functional; method in brief: as §1

Sequence of D(2) dopamine receptor (Rattus norvegicus) (P61169 whole entry): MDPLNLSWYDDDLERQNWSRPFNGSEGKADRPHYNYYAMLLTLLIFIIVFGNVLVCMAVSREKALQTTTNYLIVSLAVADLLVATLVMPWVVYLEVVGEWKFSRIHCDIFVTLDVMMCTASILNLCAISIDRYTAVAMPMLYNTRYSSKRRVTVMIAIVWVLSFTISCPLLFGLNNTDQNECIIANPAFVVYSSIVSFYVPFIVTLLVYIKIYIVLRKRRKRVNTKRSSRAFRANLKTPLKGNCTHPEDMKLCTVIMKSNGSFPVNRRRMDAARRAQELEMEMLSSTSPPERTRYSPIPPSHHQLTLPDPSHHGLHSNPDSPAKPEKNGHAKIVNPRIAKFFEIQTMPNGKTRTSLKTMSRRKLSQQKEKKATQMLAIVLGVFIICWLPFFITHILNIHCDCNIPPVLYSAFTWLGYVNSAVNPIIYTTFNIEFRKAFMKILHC
Sequence of D(2) dopamine receptor (P61169 whole entry): as above
Sequence of D(2) dopamine receptor (Canis lupus familiaris) (Q9GJU1 whole entry): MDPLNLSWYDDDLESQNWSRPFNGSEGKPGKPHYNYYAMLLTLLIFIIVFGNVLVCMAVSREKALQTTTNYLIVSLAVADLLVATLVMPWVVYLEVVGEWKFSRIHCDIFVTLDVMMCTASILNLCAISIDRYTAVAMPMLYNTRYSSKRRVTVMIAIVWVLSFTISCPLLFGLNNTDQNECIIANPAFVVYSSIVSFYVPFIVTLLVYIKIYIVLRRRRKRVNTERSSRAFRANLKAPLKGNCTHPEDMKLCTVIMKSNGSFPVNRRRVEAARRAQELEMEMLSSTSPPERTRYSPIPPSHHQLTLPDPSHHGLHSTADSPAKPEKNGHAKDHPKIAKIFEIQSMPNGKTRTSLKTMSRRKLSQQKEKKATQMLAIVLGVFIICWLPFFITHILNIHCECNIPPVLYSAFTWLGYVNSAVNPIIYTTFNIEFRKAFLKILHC

Compound | ED50 [1] | IC50 (D(2) dopamine receptor) | Emetic episodes (Mustela putorius furo [2]) | Protection (Mustela putorius furo [3]) | ED50 [4] | ED50 [5] | Emetic episodes (Mustela putorius furo [6]) | Protection (Mustela putorius furo [6]) | Emetic episodes (Canis familiaris [7]) | Protection (Canis familiaris [8]) | Protection (Mustela putorius furo [9]; 1 mg/kg) | Protection (Mustela putorius furo [9]) | Emetic episodes (Mustela putorius furo [2]; 3 mg/kg)
C=CCN1CCCC1CNC(=O)c1cc2nn[nH]c2cc1O (centres undefined) | > 40 mg/kg |  | 8 | 0% | > 3 mg/kg | > 40 mg/kg |  |  |  |  |  |  | 
CCN(CC)CCNC(=O)c1cc(Cl)c(N)cc1OC[C@@H](C)O (stereo in doubt; 8e) | > 40 mg/kg |  |  |  | > 3 mg/kg | > 40 mg/kg |  |  |  |  |  |  | 
CCN(CC)CCNC(=O)c1cc(Cl)c(N)cc1OC(C)C(C)O (stereo in doubt; 8h) | > 40 mg/kg |  |  |  | > 3 mg/kg | > 40 mg/kg |  |  |  |  |  |  | 
CCN(CC)CCNC(=O)c1cc(Cl)c(N)cc1OC(C)C(C)O (stereo in doubt; 8g,h) | > 40 mg/kg |  |  |  |  | > 40 mg/kg |  |  |  |  |  |  | 
CCN(CC)CCN(C)C(=O)c1cc(Cl)c(N)cc1O.Cl | > 40 mg/kg | > 1000 nM | 5 | 30% | > 3 mg/kg | > 40 mg/kg |  |  |  |  |  |  | 
CCN(CC)CCNC(=O)c1cc(Cl)c(N)cc1OCCO | > 40 mg/kg | > 1000 nM | 2.3 | 68% | > 3 mg/kg | > 40 mg/kg |  |  | 3 | 76% |  |  | 
C=CCN1CCCC1CNC(=O)c1cc2nn[nH]c2cc1OC(C)C(C)=O (centres undefined) | > 40 mg/kg | > 1000 nM | 5.7 | 21% | > 3 mg/kg | > 40 mg/kg |  |  |  |  |  |  | 
CCN(CC)CCNC(=O)c1cc(Cl)c(N)cc1OCc1ccccn1 | > 40 mg/kg | > 1000 nM | 1 | 86% | > 3 mg/kg | > 40 mg/kg | 2.3 |  |  |  |  | 67% | 
CCN(CC)CCNC(=O)c1cc(Cl)c(N)cc1OC(C)/C(C)=N/O (centres undefined) | > 40 mg/kg | > 1000 nM |  |  | > 3 mg/kg | > 40 mg/kg | 4.3 |  |  |  |  | 44% | 
CCN(CC)CCNC(=O)c1cc(Cl)c(N)cc1OCCOC | > 40 mg/kg | > 1000 nM |  |  | > 3 mg/kg | > 40 mg/kg |  |  | 1.5 | 88% |  |  | 1.7 and 5
CCN(CC)CCN(C)C(=O)c1cc(Cl)c(N)cc1OC | > 40 mg/kg | > 1000 nM | 8.7 | 0% | > 3 mg/kg | > 40 mg/kg |  |  |  |  |  |  | 
CCN(CC)CCN1CCOc2cc(N)c(Cl)cc2C1=O | > 40 mg/kg | > 1000 nM |  |  | > 3 mg/kg | > 40 mg/kg | 6 |  |  |  |  | 14% | 
CCN(CC)CCNC(=O)c1cc(Cl)c(N)cc1OCC1CO1 (centres undefined) | > 40 mg/kg | > 1000 nM | 4.7 | 44% | > 3 mg/kg | > 40 mg/kg |  |  |  |  |  |  | 
CCN(CC)CCNC(=O)c1cc(Cl)c(N)cc1OCC(=O)c1cccs1 | > 40 mg/kg | > 1000 nM | 0.3 | 95% |  | > 40 mg/kg |  |  | 3 | 75% |  |  | 
CCN(CC)CCNC(=O)c1cc(Cl)c(N)cc1OC(C)C(C)O (stereo in doubt; 8g) | > 40 mg/kg |  |  |  | > 3 mg/kg | > 40 mg/kg |  |  |  |  |  |  | 
C=CCC(Oc1cc(N)c(Cl)cc1C(=O)NCCN(CC)CC)C(C)=O (centres undefined) | > 40 mg/kg | > 1000 nM | 2.3 | 68% | > 3 mg/kg | > 40 mg/kg | 1.7 | 76% | 6 | 52% |  |  | 
CCN(CC)CCNC(=O)c1cc(Cl)c(N)cc1OC1CCCC[C@@H]1O (some centres undefined) | > 40 mg/kg | > 1000 nM | 3 | 60% | > 3 mg/kg | > 40 mg/kg |  |  | 4 | 66% |  |  | 
CCN(CC)CCNC(=O)c1cc(Cl)c(N)cc1OC[C@@H](C)O (stereo in doubt; 8f) | > 40 mg/kg |  |  |  | > 3 mg/kg | > 40 mg/kg |  |  |  |  |  |  | 
CCN(CC)CCNC(=O)c1cc(Cl)c(N)cc1OCC(O)CO (centres undefined) | > 40 mg/kg | > 1000 nM | 6.3 | 10% | > 3 mg/kg | > 40 mg/kg |  |  |  |  |  |  | 
CCN(CC)CCNC(=O)c1cc(Cl)c(N)cc1OCC(=O)OC | > 40 mg/kg | > 1000 nM | 5 | 30% | > 3 mg/kg | > 40 mg/kg |  |  |  |  |  |  | 

More lines, main results first:

ED50 [1] | IC50 (D(2) dopamine receptor) | Compound | Emetic episodes (Mustela putorius furo [2]) | Protection (Mustela putorius furo [3]) | ED50 [4] | ED50 [5] | Emetic episodes (Mustela putorius furo [6]) | Protection (Mustela putorius furo [6]) | Emetic episodes (Canis familiaris [7]) | Protection (Canis familiaris [8]) | Protection (Mustela putorius furo [9]; 1 mg/kg) | Protection (Mustela putorius furo [9]) | Emetic episodes (Mustela putorius furo [2]; 3 mg/kg)
> 40 mg/kg | > 1000 nM | CCN(CC)CCC[S+]([O-])c1cc(Cl)c(N)cc1OC (centres undefined) | 2 | 70% | > 1 mg/kg | > 40 mg/kg |  |  |  |  |  |  | 
 | > 1000 nM | C=CCN1CCCC1CNC(=O)c1cc2[nH]nnc2cc1O (centres undefined) |  |  |  |  |  |  |  |  |  |  | 
> 40 mg/kg | > 1000 nM | CCN(CC)CCNC(=O)c1cc(Cl)c(N)cc1OCCC1(C)OCCO1 | 1.3 | 80% | > 3 mg/kg | > 40 mg/kg |  |  |  |  |  |  | 
10 mg/kg | 7.7 nM | CCN1CCCCCOc2cc(N)c(Cl)cc2C(=O)NCCC1 | 2.3 | 67% | > 3 mg/kg | > 40 mg/kg |  |  |  |  |  |  | 
> 40 mg/kg | > 1000 nM | CCN(CC)CCNC(=O)c1cc(Cl)c(N)cc1OCC1OCCO1 | 2.3 | 67% | > 3 mg/kg | > 40 mg/kg | 4 | 43% |  |  |  |  | 
> 40 mg/kg | > 1000 nM | CCN(CC)CCNC(=O)c1cc(Cl)c(N)cc1OCC1=NCCN1 | 1 | 86% | > 3 mg/kg | > 40 mg/kg |  |  | 1.5 | 88% |  |  | 
> 40 mg/kg | > 1000 nM | CCN(CC)CCNC(=O)c1cc(Cl)c(N)cc1OCC(O)COC (centres undefined) | 3.3 | 54% | > 3 mg/kg | > 40 mg/kg |  |  |  |  |  |  | 
 | > 1000 nM | CCN1CCCNC(=O)c2cc(Cl)c(N)cc2OCCOCC1 | 11.7 | 0% | > 3 mg/kg | > 40 mg/kg |  |  |  |  |  |  | 
> 40 mg/kg | > 1000 nM | CCN(CC)CCNC(=O)c1cc(Cl)c(N)cc1OCC1CCCO1 (centres undefined) | 3.3 | 54% | > 3 mg/kg | > 40 mg/kg |  |  |  |  |  |  | 
> 40 mg/kg | > 1000 nM | CCN(CC)CCNC(=O)c1cc(Cl)c(N)cc1OCC(C)(C)O | 1.3 |  | > 3 mg/kg | > 40 mg/kg | 3 |  |  |  | 84% and 57% |  | 
> 40 mg/kg | > 1000 nM | CCN(CC)CCNC(=O)c1cc(Cl)c(N)cc1OC/C(C)=N/O | 0 | 100% | > 3 mg/kg | > 40 mg/kg |  |  | 2.5 | 79% |  |  | 
> 40 mg/kg | > 1000 nM | CCN(CC)CCNC(=O)c1cc(Cl)c(N)cc1OCC(O)Cc1ccccc1 (centres undefined) |  |  | > 3 mg/kg | > 40 mg/kg | 3.3 |  |  |  |  | 54% | 
> 40 mg/kg | > 1000 nM | CCN(CC)CCNC(=O)c1cc(Cl)c(N)cc1OCc1cc(C)no1 | 2 | 72% | > 3 mg/kg | > 40 mg/kg |  |  |  |  |  |  | 
> 40 mg/kg | > 1000 nM | C/C=C/COc1cc(N)c(Cl)cc1C(=O)NCCN(CC)CC | 0.7 | 90% | > 3 mg/kg | > 40 mg/kg |  |  | 2.5 | 80% |  |  | 
> 40 mg/kg | > 1000 nM | CCN(CC)CCNC(=O)c1cc(Cl)c(N)cc1OCc1ccccc1 |  |  | > 1 mg/kg | > 40 mg/kg |  |  |  |  |  |  | 
> 40 mg/kg | > 1000 nM | CCN(CC)CCNC(=O)c1cc(Cl)c(N)c2c(C)c(C)oc12 | 3.3 | 53% | > 3 mg/kg | > 40 mg/kg |  |  |  |  |  |  | 
> 40 mg/kg | > 1000 nM | CCN(CC)CCNC(=O)c1cc(Cl)c(N)cc1OCC1(C)CO1 (centres undefined) | 3.3 | 53% | > 3 mg/kg | > 40 mg/kg |  |  |  |  |  |  | 
 | 200 nM | C=CCN1CCCC1CNC(=O)c1cc2[nH]nnc2cc1OC (centres undefined) [ALIZAPRIDE] |  |  |  |  |  |  |  |  |  |  | 
